Published values pooled from the literature.
Lines come from different studies, so protocols differ.
Effect on: cell growth or viability

Structure (SMILES) | cell line | method | time | IC50
COc1cc([C@@H]2c3cc4c(cc3[C@@H](O[C@@H]3O[C@@H]5CO[C@@H](C)O[C@H]5[C@H](O)[C@H]3O)[C@H]3COC(=O)[C@H]23)OCO4)cc(OC)c1O | CCD-18Co | MTS | 48 h | 43.7 µM
COc1ccc(Oc2ccccc2NC(=O)CNC(=O)c2cccc3ccccc23)cc1 | SK-N-AS |  |  | 0.091 µM
CCCCNS(=O)(=O)c1ccc(-c2ccc3oc(C(=O)c4cc(O)c(O)c(O)c4)cc3c2)cc1 | HEK-293T | ATP luminescence | 24 h | 15 µg/mL
COC(=O)CN=c1scc(-c2ccccc2)n1-c1ccc(Cl)cc1 | PANC-03-27 | MTT | 72 h | 22.1 µM
COc1cc2nccc(Oc3ccc(NC(=O)C4(C(=O)Nc5ccc(F)cc5)CC4)cc3)c2cc1OC | human Myoblast |  | 72 h | 0.14 µM
COc1cccc2c1C(=O)c1c(O)c3c(c(O)c1C2=O)C[C@@](O)(C(=O)CO)C[C@@H]3O[C@H]1C[C@H](N)[C@H](O)[C@H](C)O1 | NCI-H292 | WST-1 | 72 h | 0.03 µM
COC1=C2C[C@@H](C)C[C@H](OC)[C@H](O)[C@@H](C)/C=C(\C)[C@H](OC(N)=O)[C@@H](OC)/C=C\C=C(/C)C(=O)NC(=CC1=O)C2=O | A-431 | MTT |  | 0.048 µM
CC[C@@H](C)[C@H](N)C(=O)N1Cc2ccccc2C1 | TF-1 | ATP luminescence | 48 h | > 60 µM
COc1cc(Nc2nccc(-c3cnn4nc(OC)ccc34)n2)cc(C(F)(F)F)c1 | NCI-H2009 | ATP luminescence |  | 0.71 µM
COC(=O)CN=c1scc(-c2ccccc2)n1-c1ccc(C)cc1 | PANC-03-27 | MTT | 72 h | 10.8 µM
COc1cc(-c2ncn(/C=C\C(=O)OC(C)C)n2)cc(C(F)(F)F)c1 | SKNO-1 |  | 72 h | 0.058 µM
CC(C)C[C@H](NC(=O)[C@H](Cc1ccccc1)NC(=O)c1cnccn1)B(O)O | NCI-H292 | ATP luminescence |  | 0.0093 µM
COc1cccc(Oc2ccccc2NC(=O)CNC(=O)c2cccc3ccccc23)c1 | SK-N-BE(2)-C |  |  | 0.236 µM
O=c1[nH]cc(S(=O)(=O)Nc2cccc(-c3nnc(-c4cccc(Cl)c4)o3)c2)c(=O)[nH]1 | NCI-H292 | MTT | 24 h | 3.81 µM
Cc1cnc(NC2CCOCC2)nc1-n1cnc(C(=O)NC(CN)c2cc(F)cc(Cl)c2)c1 (centres unmarked) | KM-H2 | MTS |  | 2.6 µM
COC(=O)CN=c1scc(-c2ccccc2)n1-c1ccc(OC)cc1 | PANC-03-27 | MTT | 72 h | 11.5 µM

Structure (SMILES) | cell line | method | time | IC50
O=C(NCc1ccc(CO)cc1)c1c[nH]c2ccc(Cl)cc12 | SK-N-BE(2)-C | MTT |  | 17 µM
O=C(CNC(=O)c1cccc2ccccc12)Nc1ccccc1Oc1ccccc1 | SK-N-AS |  |  | 0.107 µM
O=C(O)c1ccc(NC(=O)c2cc3cc(Cl)ccc3[nH]2)cc1 | SK-N-BE(2)-C | MTT |  | 21 µM
COC(=O)CN=c1scc(-c2ccccc2)n1-c1ccccc1 | PANC-03-27 | MTT | 72 h | 72.2 µM
O=C1/C(=C/c2cc(O)c(O)c(O)c2)Oc2ccccc21 | HEK-293T | ATP luminescence | 24 h | 23 µg/mL
O=CC[C@@H](O)[C@H](O)[C@H](O)CO | A-431 | MTT | 3 h | > 6000 µM
O=C(CNC(=O)c1cccc2ccccc12)Nc1ccccc1Oc1ccc(O)cc1 | SK-N-AS |  |  | 0.156 µM
O=C(c1cc(O)c(O)c(O)c1)c1cc2ccccc2o1 | HEK-293T | ATP luminescence | 24 h | 1.3 µg/mL
C[C@H]1Oc2cc(cnc2N)-c2c(nn(C)c2C#N)CN(C)C(=O)c2ccc(F)cc21 | A-431 |  |  | > 10 µM
COc1cc(N2CCC(N3CCN(C)CC3)CC2)ccc1Nc1ncc(Cl)c(Nc2ccccc2S(=O)(=O)C(C)C)n1 | human Myoblast |  | 72 h | 0.45 µM
[Cl-].[Cl-].[Ti+4].c1cc[cH-]c1.c1cc[cH-]c1 | HEK-293T | XTT | 72 h | > 200 µM
Cc1cc(Nc2ncc(Cl)c(Nc3ccccc3S(=O)(=O)C(C)C)n2)c(OC(C)C)cc1C1CCNCC1 | human Myoblast |  | 72 h | 1.84 µM
COc1ccc(C[C]2([Ti+2][C]3(Cc4ccc(OC)cc4)C=CC=C3)C=CC=C2)cc1.[Cl-].[Cl-] | HEK-293T | XTT | 72 h | > 200 µM
CC(=O)Oc1ccc2c(c1)C(C)=CC(C)(C)N2Cc1ccccc1 | Huh-7 | MTT | 72 h | 25 µM
Cc1ccc2nc(-c3ccccc3O)[nH]c2c1 | HepG2 | MTT | 48 h | 26.1 µM
N[C@@H](CC(=O)N1CCN(C(c2ccc(F)cc2)c2ccc(F)cc2)CC1)C(=O)N1Cc2ccccc2C1 | TF-1 | ATP luminescence | 48 h | 28.8 µM
